Usually MIC stands for the smallest concentration in the dilution series that meets the test's criterion for growth inhibition.

The record followed here is ChEMBL document CHEMBL1641447, “Rational design and synthesis of potent aminoglycoside antibiotics against resistant bacterial strains” (2011).

Format in all cases: functional
Assay [1] has as its system Staphylococcus aureus. Put plainly: Antibacterial activity against methicillin-resistant Staphylococcus aureus ATCC 33591 after 16-20 hrs by microdilution broth method. The gist of the method: (§1)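 CLSI broth microdilution on hydrochloride salts (HPLC purity over 98%). Actively growing broth cultures were adjusted to McFarland 0.5 and added to 2-fold drug dilutions to give a final inoculum of […]. Trays were covered and incubated at 37 °C for 16–20 h. MIC ([…]) was taken as the lowest concentration preventing visible growth. Tests were run in triplicate.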

Assay [2] relates to Pseudomonas aeruginosa. Put plainly: Antibacterial activity against Pseudomonas aeruginosa ATCC 27853 after 16-20 hrs by microdilution broth method. The gist of the method:
(§2)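 CLSI broth microdilution with test agents as hydrochloride salts (HPLC purity over 98%), twofold dilutions in 96-well trays. Actively growing broth cultures were diluted to McFarland 0.5 for the inoculum. Trays were covered and incubated at 37 °C for 16–20 h. MIC (µg/mL) was the lowest concentration without visible growth; triplicate runs.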
A general note: Broth dilution looks for growth in wells or tubes with falling amounts of substance.

The subject of assay [3] is Staphylococcus aureus. Put plainly: Antibacterial activity against Staphylococcus aureus ATCC 29213 after 16-20 hrs by microdilution broth method. The gist of the method: as §2
The subject of assay [4] is Enterococcus faecalis. The assay can be described thus: Antibacterial activity against Enterococcus faecalis ATCC 29212 after 16-20 hrs by microdilution broth method. The gist of the method:
as §2

Assay [5] deals with Staphylococcus epidermidis. Put plainly: Antibacterial activity against Staphylococcus epidermidis 07-9 clinical isolate expressing APH(30)-IIIa after 16-20 hrs by microdilution broth method. The procedure, abridged: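 Clinical isolate from a Beijing Friendship Hospital patient (2007), with aph(3′)-IIIa confirmed by PCR. CLSI broth microdilution with hydrochloride salts in twofold dilutions, inoculum from actively growing culture at McFarland 0.5, 37 °C for 16–20 h in covered trays. MIC (µg/mL) was the lowest concentration inhibiting visible growth; triplicate runs.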

Assay [6] has as its system Klebsiella pneumoniae. The assay can be described thus: Antibacterial activity against Klebsiella pneumoniae ATCC 700603 after 16-20 hrs by microdilution broth method. The procedure, abridged: as §2
Assay [7] concerns Mortierella alpina. The assay can be described thus: Antibacterial activity against Mortierella alpina ATCC 32221 after 16-20 hrs by microdilution broth method.
In assay [8] the test system is Escherichia coli. The assay can be described thus: Antibacterial activity against Escherichia coli ATCC 25922 after 16-20 hrs by microdilution broth method. The procedure, abridged: as §2
Assay [9] relates to Staphylococcus epidermidis. Put plainly: Antibacterial activity against Staphylococcus epidermidis ATCC 12228 after 16-20 hrs by microdilution broth method. The gist of the method: as §2
For assay [10], the system named is Staphylococcus epidermidis. The assay can be described thus: Antibacterial activity against methicillin-resistant isolate Staphylococcus epidermidis 08-18 after 16-20 hrs by microdilution broth method. The gist of the method: as §1
Assay [11] has as its system Escherichia coli. The assay can be described thus: Antibacterial activity against Escherichia coli BL21 expressing pET29a engineering strain expressing APH(30)-Ia after 16-20 hrs by microdilution broth method. The procedure, abridged: as §1
The test system of assay [12] is Escherichia coli. Put plainly: Antibacterial activity against Escherichia coli ATCC 35218 after 16-20 hrs by microdilution broth method. The gist of the method:
as §2

SMILES strings stand for the structures. ≈ marks a conversion by molar mass, not a printed value.

With `NC[C@H]1O[C@H](O[C@H]2[C@H](O)[C@@H](O[C@H]3O[C@H](CO)[C@@H](O)[C@H](N)[C@H]3O)[C@H](N)C[C@@H]2N)[C@H](N)[C@@H](O)[C@@H]1NC(=O)C1CCCCC1`, the MIC in [1] is 4 µg/mL (≈ 6.75 µM); in [2] it was 8 µg/mL (≈ 13.5 µM); in [3], 1 µg/mL (≈ 1.69 µM); in [4], 64 µg/mL (≈ 108 µM); in [5], above 128 µg/mL; in [6] it was 32 µg/mL (≈ 54 µM). In addition, the MIC is above 128 µg/mL in assay [7]; 2 µg/mL (≈ 3.37 µM) in assay [8]; 0.25 µg/mL (≈ 0.422 µM) in assay [9]; 1 µg/mL (≈ 1.69 µM) in assay [10]; 64 µg/mL (≈ 108 µM) in [11]; 2 µg/mL (≈ 3.37 µM) in assay [12].

With `CN(C)[C@H]1[C@H](O)[C@@H](N)[C@@H](O[C@H]2[C@H](O)[C@@H](O[C@H]3O[C@H](CO)[C@@H](O)[C@H](N)[C@H]3O)[C@H](N)C[C@@H]2N)O[C@@H]1CN`, the MIC is above 128 µg/mL in assay [1]; above 128 µg/mL in [2]; 32 µg/mL (≈ 62.7 µM) in [3]; above 128 µg/mL in assay [4]; above 128 µg/mL in assay [5]; 64 µg/mL (≈ 125 µM) in assay [6]. In addition, the MIC was above 128 µg/mL in assay [7]; 128 µg/mL (≈ 251 µM) in assay [8]; 16 µg/mL (≈ 31.3 µM) in assay [9]; 32 µg/mL (≈ 62.7 µM) in assay [10]; above 128 µg/mL in assay [11]; 64 µg/mL (≈ 125 µM) in assay [12].

Turning to `CC(=O)N[C@H]1[C@H](O)[C@@H](N)[C@@H](O[C@H]2[C@H](O)[C@@H](O[C@H]3O[C@H](CO)[C@@H](O)[C@H](N)[C@H]3O)[C@H](N)C[C@@H]2N)O[C@@H]1CN`, the MIC in assay [1] is 16 µg/mL (≈ 30.5 µM); in assay [2], 4 µg/mL (≈ 7.63 µM); in [3], 2 µg/mL (≈ 3.81 µM); in assay [4] it was above 128 µg/mL; in assay [5], above 128 µg/mL; in assay [6] it was 2 µg/mL (≈ 3.81 µM). The MIC in assay [7] was above 128 µg/mL; in assay [8] it was 2 µg/mL (≈ 3.81 µM); in assay [9], 0.5 µg/mL (≈ 0.953 µM); in [10], 2 µg/mL (≈ 3.81 µM); in [11], 128 µg/mL (≈ 244 µM); in [12], 8 µg/mL (≈ 15.3 µM).

On to `NCCCC(=O)N[C@H]1[C@H](O)[C@@H](N)[C@@H](O[C@H]2[C@H](O)[C@@H](O[C@H]3O[C@H](CO)[C@@H](O)[C@H](N)[C@H]3O)[C@H](N)C[C@@H]2N)O[C@@H]1CN`, for which the minimum inhibitory concentration (MIC) came out at 2 µg/mL (≈ 3.52 µM) in [1]; 0.5 µg/mL (≈ 0.881 µM) in assay [2]; 0.25 µg/mL (≈ 0.44 µM) in assay [3]; 32 µg/mL (≈ 56.4 µM) in [4]; 32 µg/mL (≈ 56.4 µM) in assay [5]; 1 µg/mL (≈ 1.76 µM) in [6]. Besides, the MIC in assay [7] was above 128 µg/mL; in assay [8] it was 1 µg/mL (≈ 1.76 µM); in assay [9] it was below 0.06 µg/mL; in [10], 0.25 µg/mL (≈ 0.44 µM); in [11], 8 µg/mL (≈ 14.1 µM); in assay [12] it was 1 µg/mL (≈ 1.76 µM).

As for `Cc1ccccc1C(=O)NCC(=O)N[C@H]1[C@H](O)[C@@H](N)[C@@H](O[C@H]2[C@H](O)[C@@H](O[C@H]3O[C@H](CO)[C@@H](O)[C@H](N)[C@H]3O)[C@H](N)C[C@@H]2N)O[C@@H]1CN`, the MIC in assay [1] is 64 µg/mL (≈ 97.3 µM); in [2], 32 µg/mL (≈ 48.7 µM); in [3] it was 2 µg/mL (≈ 3.04 µM); in assay [4], 64 µg/mL (≈ 97.3 µM); in [5], above 128 µg/mL; in assay [6], 64 µg/mL (≈ 97.3 µM). The MIC in assay [7] is above 128 µg/mL; in assay [8], 4 µg/mL (≈ 6.08 µM); in [9], 0.5 µg/mL (≈ 0.76 µM); in assay [10], 8 µg/mL (≈ 12.2 µM); in [11], above 128 µg/mL; in assay [12], 4 µg/mL (≈ 6.08 µM).

As to `NC[C@H]1O[C@H](O[C@H]2[C@H](O)[C@@H](O[C@H]3O[C@H](CO)[C@@H](O)[C@H](N)[C@H]3O)[C@H](N)C[C@@H]2N)[C@H](N)[C@@H](O)[C@@H]1NC(=O)C1CCNCC1`, the MIC was found to be 2 µg/mL (≈ 3.37 µM) in assay [1]; 2 µg/mL (≈ 3.37 µM) in [2]; 1 µg/mL (≈ 1.68 µM) in [3]; 128 µg/mL (≈ 216 µM) in [4]; 128 µg/mL (≈ 216 µM) in assay [5]; 8 µg/mL (≈ 13.5 µM) in assay [6]. Moreover, the MIC in assay [7] was above 128 µg/mL; in assay [8] it was 2 µg/mL (≈ 3.37 µM); in assay [9] it was 0.25 µg/mL (≈ 0.421 µM); in assay [10], 0.25 µg/mL (≈ 0.421 µM); in assay [11], 4 µg/mL (≈ 6.74 µM); in assay [12] it was 2 µg/mL (≈ 3.37 µM).

As for `NC[C@H]1O[C@H](O[C@H]2[C@H](O)[C@@H](O[C@H]3O[C@H](CO)[C@@H](O)[C@H](N)[C@H]3O)[C@H](N)C[C@@H]2N)[C@H](N)[C@@H](O)[C@@H]1O` [BEKANAMYCIN], the MIC is above 128 µg/mL in [1]; 64 µg/mL (≈ 132 µM) in assay [2]; 1 µg/mL (≈ 2.07 µM) in assay [3]; 64 µg/mL (≈ 132 µM) in assay [4]; above 128 µg/mL in assay [5]; 16 µg/mL (≈ 33.1 µM) in assay [6]. Moreover, the MIC in assay [7] is above 128 µg/mL; in assay [8], 4 µg/mL (≈ 8.27 µM); in [9], 0.25 µg/mL (≈ 0.517 µM); in assay [10] it was 32 µg/mL (≈ 66.2 µM); in assay [11], 64 µg/mL (≈ 132 µM); in assay [12] it was 4 µg/mL (≈ 8.27 µM).

Turning to `NC[C@@H]1O[C@@H](O[C@H]2[C@H](O)[C@@H](O[C@H]3O[C@H](CO)[C@@H](O)[C@H](N)[C@H]3O)[C@H](N)C[C@@H]2N)[C@@H](O)[C@H](O)[C@H]1O` [KANAMYCIN A], the MIC in assay [1] is 128 µg/mL (≈ 264 µM); in [2], above 128 µg/mL; in assay [3] it was 2 µg/mL (≈ 4.13 µM); in assay [4] it was 64 µg/mL (≈ 132 µM); in [5] it was above 128 µg/mL; in assay [6] it was 64 µg/mL (≈ 132 µM). Besides, the MIC in assay [7] was above 128 µg/mL; in assay [8], 2 µg/mL (≈ 4.13 µM); in assay [9], 1 µg/mL (≈ 2.06 µM); in assay [10] it was 8 µg/mL (≈ 16.5 µM); in [11], above 128 µg/mL; in assay [12], 4 µg/mL (≈ 8.26 µM).
